Screening data from PubChem BioAssay.
ZTA DNA inh: ZTA (EBV) inhibition in EBNA-1 counter-screen; P03206; ZTA-DNA binding, fluorescence polarization; inhibition, % at 11 µM; hit rate 0.15% among 320,000; in the data active = inhibition above about 33%
Target sequence (P03206 whole entry, looked up): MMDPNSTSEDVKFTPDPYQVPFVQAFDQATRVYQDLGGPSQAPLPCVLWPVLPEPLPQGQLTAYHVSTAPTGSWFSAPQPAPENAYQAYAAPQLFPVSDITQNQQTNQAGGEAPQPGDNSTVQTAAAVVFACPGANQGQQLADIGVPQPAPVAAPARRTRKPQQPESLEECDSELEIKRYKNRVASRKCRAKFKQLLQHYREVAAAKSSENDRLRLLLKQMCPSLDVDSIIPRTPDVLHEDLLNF
M18AAP inhibitor: PfM18AAP enzyme inhibition; recombinant PfM18AAP, H-Glu-NHMec fluorogenic cleavage; inhibition, % at 7.35 µM; hit rate 1.2% among 290,000;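 active = inhibition above the campaign mean inhibition over all tested compounds plus 3 SD, cut at about 28% in these data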
NS3 helicase inh: blocks Hepatitis C virus NS3 helicase unwinding; inhibition, % at 10.9 µM; AID 1800; NS3 helicase DNA unwinding, Cy5 molecular beacon fluorescence; hit rate 0.56% among 290,000;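 active = inhibition above the mean of all tested compounds plus 3 SD, set per campaign, cut at about 35% in these data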
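Material: hepatitis C virus NS3 helicase domain fragment enzyme; measured by: Cy5 fluorescence, 0 and 60 min reads; control set: DMSO and thioflavine S; incubation: 60 min unwinding reaction at 25 °C after ATP addition; read-out basis: % inhibition from 60/0 min fluorescence ratio, DMSO 0%, thioflavine S 100%; repeats: singlicate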
core dimer inh: blocks dimerization of HCV core protein; TR-FRET GST/Flag-core106 dimerization, 1536-well; inhibition, % at 5 µM; hit rate 0.33% among 300,000;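 active = inhibition above the mean of all tested compounds plus 3 SD, set per screening campaign, cut at about 45% in these data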
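Assay system: tagged HCV core106 pair (GST and Flag); medium: KF-containing HEPES buffer, pH 7.45, DTT, CHAPS, BSA; also added: Eu donor and XL665 acceptor anti-tag antibodies; dosing: 5 µM single dose; timing: compound-protein-antibody incubation 4 h at 22.5 °C; signal: TR-FRET 671 and 617 nm emission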
ALR inh: inhibitors of human sulfhydryl oxidase ALR. inhibition, % (no concentration beside the values). purified ALR, DTT oxidation, H2O2 HRP-luminol luminescence. AID 485317. P55789. hit rate 3.8% among 290,000;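 active = mean replicate inhibition above about 79%, with every replicate also reaching it, limit read from the data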
Target sequence (P55789 whole entry, looked up): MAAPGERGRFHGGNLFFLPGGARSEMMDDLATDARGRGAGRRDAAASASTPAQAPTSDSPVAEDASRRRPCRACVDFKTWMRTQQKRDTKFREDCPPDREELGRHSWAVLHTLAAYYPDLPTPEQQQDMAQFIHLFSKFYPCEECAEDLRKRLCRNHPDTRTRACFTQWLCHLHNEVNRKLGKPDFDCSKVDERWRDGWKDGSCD
EBNA-1 inhibitor: blocks EBNA-1 binding to DNA | EBNA-1 DNA binding, fluorescence polarization | inhibition, % at 14.8 µM | hit rate 0.34% among 300,000 | AID 1950; in the data active = inhibition above about 28%
EBNA-1 confirm: EBNA-1 (EBV) inhibition, confirmation | inhibition, % at 14.8 µM | Recombinant EBNA-1 DBD, Cy5-DNA fluorescence polarization | hit rate 35% among 830 | shares compounds with EBNA-1 inhibitor | AID 2292;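 active = mean inhibition across replicates above a set limit taken from the earlier primary screen, cut at about 28% in these data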
ZTA DNA inh trip: blocks Epstein-Barr virus ZTA in triplicate, EBNA-1 counter-screen; shares compounds with EBNA-1 inhibitor; Zta-ZRE DNA binding, Cy5 fluorescence polarization; inhibition, % at 11.1 µM; 830 tested, under 10 active; AID 2328;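 active = mean inhibition over triplicates above a set limit taken from the primary EBNA-1 screen, cut at about 37% in these data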;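 also: purified full length Zta protein with Cy5 labeled ZRE DNA probe; inhibitors lower polarization by freeing the labeled DNA probe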
Each line names hits and unclear results; the compound was inactive in the other large screens (follow-up assays come after a bar, where shown). The list is not random: actives were taken first. Their share in the collection is about 5.2%.

C=CCSc1nc2sc3c(c2c(=O)n1CC=C)CCc1ccccc1-3	none
Cc1ccc(C)c(NC(=O)C(C)N2C(=O)c3ccccc3C2=O)c1 (centres undefined)	none
O=C(Nc1ccc(Oc2ccccc2)cc1)C1CCN(c2ncccn2)CC1	EBNA-1 inhibitor 39.3 | EBNA-1 confirm inactive | ZTA DNA inh trip inactive
Cc1c(C(=O)N2CCN(Cc3ccccc3)CC2)oc2c1C(=O)CCC2	none
COc1cccc(/C=N/Nc2ncnc(Cl)c2N)c1O	none
O=C(NCC(F)(F)F)Nc1cccnc1	EBNA-1 inhibitor 80 | EBNA-1 confirm inactive | ZTA DNA inh trip inactive
Cc1cccc(NC(=O)CN2C(=O)N/C(=C\c3ccc(N4CCOCC4)cc3)C2=O)c1	EBNA-1 inhibitor 34 | EBNA-1 confirm inactive | ZTA DNA inh trip inactive
COc1cccc(C(=O)NCc2ccco2)c1OC	none
CCCCOc1ccc(C(=O)Nn2c(-c3cccs3)nc3ccccc3c2=O)cc1	EBNA-1 inhibitor 95.3 | EBNA-1 confirm 40.9 | ZTA DNA inh trip inactive
O=c1c2ccccc2nc(SCc2nc3ccccc3s2)n1Cc1ccco1	ALR inh 87.2, EBNA-1 inhibitor 48.6 | EBNA-1 confirm inactive | ZTA DNA inh trip inactive
CC(=O)C1=C(O)C(=O)N(c2ccc(F)cc2)C1c1ccc(C)cc1 (centres undefined)	none
COc1ccc(-c2cn(-c3ccccc3)nc2C(=O)O)cc1OC	none
COCCn1c(=NC(=O)CCS(=O)(=O)c2ccccc2)sc2cc(C(=O)OC)ccc21	none
O=C(N/N=C/c1cccc([N+](=O)[O-])c1)c1cc(-c2ccc3c(c2)OCO3)n[nH]1	EBNA-1 inhibitor 62.0 | EBNA-1 confirm inactive | ZTA DNA inh trip inactive
CN1CCN(c2ccc(-c3cccc(NC(=O)COc4ccc(Cl)cc4)c3)nn2)CC1	none (no result: M18AAP inhibitor, NS3 helicase inh)
Cc1ccc2nc(-c3ccc(NC(=O)C(C)N4C(=O)c5ccccc5C4=O)cc3)sc2c1 (centres undefined)	EBNA-1 inhibitor 33 | EBNA-1 confirm inactive | ZTA DNA inh trip inactive
COCCn1c(SCC(=O)Nc2ccccc2OC)nc2c([nH]c3ccccc32)c1=O	EBNA-1 inhibitor 30 | EBNA-1 confirm inactive | ZTA DNA inh trip inactive
CCOC(=O)c1ccc(CNC(=O)CSc2nc(NC(=O)c3ccccc3)c3c(C)c(C)oc3n2)cc1	EBNA-1 inhibitor 40 | EBNA-1 confirm inactive | ZTA DNA inh trip inactive
CCN=c1scc(-c2ccco2)n1/N=C/c1ccc(O)cc1	none
CS(=O)(=O)NNC(=O)c1csc(Cc2c(Cl)sc3ccc(Cl)cc23)n1	EBNA-1 inhibitor 39.9 | EBNA-1 confirm 41.5 | ZTA DNA inh trip inactive
O=C(CN1CCN(c2ccc(F)cc2)CC1)Nc1cccnc1Cl	none
COc1ccccc1Nc1nnc(SCC(=O)NC(=O)Nc2ccc3c(c2)OCCO3)s1	EBNA-1 inhibitor 36.3 | EBNA-1 confirm inactive | ZTA DNA inh trip inactive
O=C(Nc1nc2cc3c(cc2s1)OCCO3)c1ccc(N2C(=O)CCC2=O)cc1	EBNA-1 inhibitor 62.1 | EBNA-1 confirm 57.4 | ZTA DNA inh trip inactive
COc1ccc(S(=O)(=O)NNC(=O)c2cc3c4ccccc4n(C)c3s2)cc1	EBNA-1 inhibitor 32 | EBNA-1 confirm inactive | ZTA DNA inh trip inactive
O=C(Nc1cccc(NC(=O)c2cccs2)c1)c1ccc(Br)cc1	EBNA-1 inhibitor 69.8 | EBNA-1 confirm 75.3 | ZTA DNA inh trip inactive
COc1ccc(NC2CCCN(C(=O)c3cccc(C)n3)C2)cc1OC (centres undefined)	ALR inh inconclusive
Cc1ccc(NC(=O)c2ccccc2)cc1	none
CCOc1ccc(/C=N/NC(=O)c2nnn(-c3nonc3N)c2-c2ccc(OCC)cc2)cc1	EBNA-1 inhibitor 35 | EBNA-1 confirm inactive | ZTA DNA inh trip inactive
COCCn1c(N)c(N(Cc2ccccc2)C(=O)COc2ccccc2F)c(=O)[nH]c1=O	none (no result: M18AAP inhibitor, NS3 helicase inh, core dimer inh, EBNA-1 inhibitor)
